ChEMBL document CHEMBL4251588, “2-Alkoxycarbonyl-3-arylamino-5-substituted thiophenes as a novel class of antimicrotubule agents: Design, synthesis, cell growth and tubulin polymerization inhibition” (Eur J Med Chem, 2018)
Active and inactive are the calls of the source. The calls are words filed in the database; no cut-off is given here.

Tests used:
L1210 = test: Antiproliferative activity against mouse L1210 cells after 2 days by Coulter counter method; assay type: functional, cell-based; conditions: L1210, 48 h
Summary of the method: (§1)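 Cells suspended at 300,000–500,000 cells/mL; 100 μL suspension added to 100 μL of compound dilutions. Incubated at 37 °C for 2 days (L1210, FM3A), 3 days (CEM) or 4 days (HeLa), then counted by Coulter counter. IC50 is the concentration giving 50% inhibition of proliferation. Values are mean ± SD of two to three independent experiments.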

HeLa [1] = test: Antiproliferative activity against human HeLa cells after 4 days by Coulter counter method; assay type: functional, cell-based; conditions: 96 h; summary of the method: as §1
CCRF-CEM = test: Antiproliferative activity against human CEM cells after 3 days by Coulter counter method; assay type: functional, cell-based; conditions: 72 h; summary of the method: as §1
Bos taurus = species: Bos taurus; test: Inhibition of [3H]colchicine binding to bovine brain tubulin at 5 uM relative to control
Summary of the method: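 Reaction mixtures held 1 μM tubulin, 5 μM [3H]colchicine and 5 μM test compound. Inhibition of radiolabelled colchicine binding was measured by a previously described method.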

[2] = Inhibition of bovine brain tubulin polymerization in presence of GTP by spectrophotometric analysis; set-up: species or system Bos taurus
Summary of the method: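 0.4 mM GTP added, mixtures rewarmed to 30 °C in cuvettes and turbidity followed at 350 nm.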

FM3A = test: Antiproliferative activity against mouse FM3A cells after 2 days by Coulter counter method; assay type: functional, cell-based; conditions: 48 h
Summary of the method: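 Cells suspended at 300,000–500,000 cells/mL; 100 μL suspension added to 100 μL of compound dilutions. Incubated at 37 °C for 2 days (L1210, FM3A), 3 days (CEM) or 4 days (HeLa), then counted by Coulter counter. Values are mean ± SD of two to three independent experiments.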

HeLa [3] = test: Cell cycle arrest in human HeLa cells assessed as increase in cyclin B1 expression after 24 hrs by Western blot analysis; assay type: functional, cell-based
Summary of the method: (§2)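 HeLa cells treated for 24 or 48 h at several concentrations, washed in ice-cold PBS, lysed on ice 30 min and spun at 15000 x g, 4 °C. 10 μg protein separated by SDS-PAGE, blotted, blocked in 3% BSA, probed overnight at 4 °C with primary antibodies, peroxidase secondary and ECL detection. Stripped membranes reprobed for β-actin as loading control.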

HeLa [4] = test: Induction of apoptosis in human HeLa cells at 125 to 500 nM after 24 to 48 hrs by annexin V-FITC/propidium iodide staining-based flow cytometric analysis; assay type: functional, cell-based
Summary of the method: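 Treated HeLa cells were harvested at 24 or 48 h and double-labeled with annexin-V-FITC, which marks exposed phosphatidylserine, and PI. Apoptotic fractions were measured by flow cytometry; mean ± SEM of three independent experiments.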

HeLa [5] = test: Cell cycle arrest in human HeLa cells assessed as decrease in Cdk1 Y15 phosphorylated protein level at 250 nM after 24 to 48 hrs by Western blot analysis; assay type: functional, cell-based; summary of the method: as §2
HeLa [6] = test: Induction of ROS production in human HeLa cells at 250 nM after 12 to 24 hrs by H2DCFDA staining-based flow cytometric analysis; assay type: functional, cell-based
Summary of the method: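 HeLa cells treated for 6, 12, 24 or 48 h, then loaded with H2-DCFDA and ROS read by flow cytometry; mean ± SEM of three independent experiments.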

HeLa [7] = test: Cell cycle arrest in human HeLa cells assessed as decrease in cyclin B1 expression after 48 hrs by Western blot analysis; assay type: functional, cell-based; summary of the method: as §2
HeLa [8] = test: Induction of mitochondrial depolarization in human HeLa cells at 100 to 250 nM by JC-1 staining-based flow cytometric analysis; assay type: functional, cell-based; conditions: TDE = time-dependent effect
Summary of the method: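 Mitochondrial potential followed in HeLa cells after 6, 12, 24 or 48 h of exposure. Cells stained with the lipophilic cation JC-1 and the fraction with low Δψmt scored by flow cytometry; mean ± SEM of three independent experiments.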

PBL [9] = test: Growth inhibition of human PHA-stimulated PBL after 72 hrs by MTT assay; assay type: cell-based
Summary of the method: (§3)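 Donor PBL isolated by density gradient, washed, held overnight at 1.0 × 10^6 cells/mL in RPMI-1640 with 10% FBS. Non-adherent cells reseeded at 5 × 10^5 cells/mL, with 2.5 μg/mL PHA (proliferating) or without it (resting), then given compound dilutions. MTT viability read after 72 h. GI50 is the concentration giving 50% growth reduction; mean ± SEM of two experiments.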

HeLa [10] = test: Cell cycle arrest in human HeLa cells assessed as reduction of cells at G1 phase up to 500 uM after 24 hrs by propidium iodide staining-based flow cytometric analysis; assay type: functional; conditions: in the assay text read “500 nM” for “500 uM”
Summary of the method: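 5 × 10^5 HeLa cells exposed to graded compound levels for 24 h; harvested, fixed in ice-cold 70% ethanol, lysed in buffer containing RNase A and 0.1% Triton X-100, PI-stained, DNA content read by flow cytometry. Phase percentages are means ± SEM of two independent experiments.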

HeLa [11] = test: Induction of apoptosis in human HeLa cells assessed as decrease in Bcl-2 levels at 100 to 250 nM after 24 hrs by Western blot analysis; assay type: functional, cell-based
Summary of the method: (§4)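 HeLa cells exposed to compound for varied times, washed twice in ice-cold PBS, lysed on ice 30 min and spun 15000 x g at 4 °C. 10 μg protein per lane by SDS-PAGE, blotted, blocked in 3% BSA, primary antibodies (Bcl-2, Mcl-1) overnight at 4 °C, peroxidase secondary 60 min, ECL detection; membranes stripped and reprobed for β-actin as loading control.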

HeLa [12] = test: Cell cycle arrest in human HeLa cells assessed as reduction in cdc25c expression at 100 nM after 24 hrs by Western blot analysis
HeLa [13] = test: Cell cycle arrest in human HeLa cells assessed as increase in cells at S phase at 500 nM after 24 hrs by propidium iodide staining-based flow cytometric analysis
HeLa [14] = test: Cell cycle arrest in human HeLa cells assessed as accumulation of cells at G2/M phase at 500 nM after 24 hrs by propidium iodide staining-based flow cytometric analysis
HeLa [15] = test: Induction of apoptosis in human HeLa cells assessed as decrease in Mcl-1 levels at 100 to 250 nM after 24 hrs by Western blot analysis; assay type: functional, cell-based; summary of the method: as §4
PBL [16] = test: Growth inhibition of resting human PBL after 72 hrs by MTT assay; assay type: cell-based; summary of the method: as §3

Row | SMILES | IC50 (L1210) | IC50 (HeLa [1]) | IC50 (CCRF-CEM) | inhibition (Bos taurus) | IC50 [2] | IC50 (FM3A) | further results
1 | COc1ccc(/C=C\c2cc(OC)c(OC)c(OC)c2)cc1O [COMBRETASTATIN A4] | 3 nM | 2 nM | 2 nM | – | – | – | –
2 | COC(=O)c1sc(-c2ccc(OC)c(OC)c2)cc1Nc1cc(OC)c(OC)c(OC)c1 | 480 nM | 890 nM | 470 nM | 30% | 2700 nM | 430 nM | –
3 | COC(=O)c1sc(-c2ccc(Cl)c(Cl)c2)cc1Nc1cc(OC)c(OC)c(OC)c1 | 5700 nM | 5000 nM | 3300 nM | – | – | 4600 nM | –
4 | CCOC(=O)c1sc(-c2ccc(Cl)cc2)cc1Nc1cc(OC)c(OC)c(OC)c1 | 6000 nM | 9800 nM | 4600 nM | – | – | 5100 nM | –
5 | COC(=O)c1sc(-c2cccs2)cc1Nc1cc(OC)c(OC)c(OC)c1 | 130 nM | 160 nM | 160 nM | 62% | 1200 nM | 160 nM | Activity (HeLa [3]): Dose-dependent effect; Activity (HeLa [4]): Active; Activity (HeLa [5]): Active; Activity (HeLa [6]): Active; Activity (HeLa [7]): Active; Activity (HeLa [8]): Tde; GI50 (PBL [9]): 29300 nM; Activity (HeLa [10]): Active; Activity (HeLa [11]): Active; Activity (HeLa [12]): Active; Activity (HeLa [13]): Active; Activity (HeLa [14]): Active; Activity (HeLa [15]): Active; GI50 (PBL [16]): 85700 nM
6 | COC(=O)c1sc(-c2ccc(F)cc2)cc1Nc1cc(OC)c(OC)c(OC)c1 | 560 nM | 880 nM | 530 nM | 41% | 2200 nM | 720 nM | –
7 | COC(=O)c1sc(-c2ccc(C)cc2)cc1Nc1cc(OC)c(OC)c(OC)c1 | 150 nM | 260 nM | 180 nM | 70% | 1200 nM | 180 nM | Activity (HeLa [4]): Active; GI50 (PBL [9]): 20000 nM; Activity (HeLa [10]): Active; Activity (HeLa [13]): Active; Activity (HeLa [14]): Active; GI50 (PBL [16]): 31700 nM
8 | COC(=O)c1sc(-c2ccc(OC)cc2)cc1Nc1cc(OC)c(OC)c(OC)c1 | 270 nM | 840 nM | 230 nM | 46% | 2000 nM | 250 nM | –
9 | COC(=O)c1sc(-c2cc(OC)c(OC)c(OC)c2)cc1Nc1cc(OC)c(OC)c(OC)c1 | > 250000 nM | 162000 nM | > 250000 nM | – | – | > 250000 nM | –
10 | COC(=O)c1sc(-c2ccc(Cl)cc2)cc1Nc1cc(OC)c(OC)c(OC)c1 | 1100 nM | 870 nM | 870 nM | – | – | 880 nM | –
11 | COC(=O)c1sc(-c2ccc([N+](=O)[O-])cc2)cc1Nc1cc(OC)c(OC)c(OC)c1 | 990 nM | 1000 nM | 760 nM | – | – | 930 nM | –
12 | COC(=O)c1sc(-c2ccc(C(F)(F)F)cc2)cc1Nc1cc(OC)c(OC)c(OC)c1 | 1200 nM | 1300 nM | 810 nM | – | – | 1100 nM | –
13 | CCOC(=O)c1sc(-c2ccc(OC)cc2)cc1Nc1cc(OC)c(OC)c(OC)c1 | 1200 nM | 2300 nM | 1100 nM | – | – | 1200 nM | –
14 | COC(=O)c1sc(-c2cccc(OC)c2)cc1Nc1cc(OC)c(OC)c(OC)c1 | 1100 nM | 800 nM | 690 nM | – | – | 990 nM | –
15 | CCOC(=O)c1sc(-c2ccc(C)cc2)cc1Nc1cc(OC)c(OC)c(OC)c1 | 820 nM | 780 nM | 760 nM | – | – | 820 nM | –
16 | COC(=O)c1sc(-c2ccccc2)cc1Nc1cc(OC)c(OC)c(OC)c1 | 240 nM | 670 nM | 200 nM | 57% | 1300 nM | 210 nM | Activity (HeLa [4]): Active; GI50 (PBL [9]): 19000 nM; Activity (HeLa [10]): Active; Activity (HeLa [13]): Active; Activity (HeLa [14]): Active; GI50 (PBL [16]): 45700 nM
17 | CCOC(=O)c1sc(-c2ccc(F)cc2)cc1Nc1cc(OC)c(OC)c(OC)c1 | 1100 nM | 2100 nM | 990 nM | – | – | 1000 nM | –
18 | CCOc1ccc(-c2cc(Nc3cc(OC)c(OC)c(OC)c3)c(C(=O)OC)s2)cc1 | 6300 nM | 4400 nM | 5400 nM | – | – | 5700 nM | –
19 | CCOC(=O)c1sc(-c2ccccc2)cc1Nc1cc(OC)c(OC)c(OC)c1 | 1100 nM | 1400 nM | 930 nM | – | – | 980 nM | –
